In general, IC50 refers to the concentration needed to halve the response being measured. The low end stands for higher potency, the high end for lower potency. The term LD50 denotes the dose at which mortality reaches 50%. A higher LD50 goes with a less toxic substance.

From ChEMBL document CHEMBL1128497, “Synthesis and in vitro and in vivo antitumor activity of a series of trans platinum antitumor complexes” (J Med Chem, 1995) come the findings set out here.

Values joined by “and” are separate entries in the source; they are usually repeats but may differ in a detail not shown here. Identical values can stand only once.

The subject of data set [1] is 41M. Description: In vitro antitumor activity against 41M cell line. The format is functional, cell-based, Homo sapiens. Put shortly:
(§1)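 Human ovarian carcinoma monolayers were grown in DMEM with 10% FCS, insulin and hydrocortisone under 10% CO2. Cells were seeded at 5 × 10^3–1 × 10^4 per well and left to attach overnight. Drugs were freshly dissolved in 0.9% saline (1 mM or 500 μM stocks) and added to quadruplicate wells for 96 h. Cell mass was read by SRB staining. IC50 values are means of at least two experiments.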

Data set [2] concerns 41M. Description: In vitro antitumor activity against 41McisR cell line. It counts as functional, cell-based, Homo sapiens. Put shortly: as §1
The subject of data set [3] is CH1. Description: In vitro antitumor activity against CH1cisR cell line. It counts as functional, cell-based, Homo sapiens. The procedure, abridged:
as §1

A short description of data set [4]: In vivo antitumor activity by i.p. administration against murine ADJ/PC6 (sc) plasmacytoma. The format is ADME, organism-based. The note with it: mouse, ip.
The test system of data set [5] is SK-OV-3. Description: In vitro antitumor activity against SK-OV-3 cell line. The format is functional, cell-based, Homo sapiens. The procedure, abridged: as §1
Data set [6] deals with A2780. Description: In vitro antitumor activity against A2780cisR cell line. It counts as functional, cell-based, Homo sapiens. Put shortly:
as §1

Data set [7] has as its system A2780. Nature of the data set: In vitro antitumor activity against A2780 cell line. The format is functional, cell-based, Homo sapiens. The procedure, abridged:
as §1

The test system of data set [8] is CH1. Description: In vitro antitumor activity against CH1 cell line. The format is functional, cell-based, Homo sapiens. The procedure, abridged:
as §1

The subject of data set [9] is A2780. Description: Resistant factor determined between IC50 of resistant line to that of parental A2780 cell line. It counts as functional, cell-based. The settings on record: Homo sapiens. Put shortly: (§2)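 Resistance factor is the IC50 in the cisplatin-resistant subline divided by the IC50 in its parent line. IC50s came from a 96 h SRB cytotoxicity assay run in quadruplicate wells.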

For data set [10], the system named is CH1. Nature of the data set: Resistant factor, determined between IC50 of resistant line to that of CHcisR cell line. The format is functional, cell-based. The note with it: Homo sapiens; CH1cisR. Put shortly:
as §2

Data set [11] has as its system 41M. Nature of the data set: Resistant factor was determined between IC50 of cisplatin-resistant human tumor cell lines to that of […] cell line. It counts as functional, cell-based. Put shortly: as §2

Regarding “AMMONIO(DICHLORO)PLATINUM(CYCLOHEXYL)AMMONIUM”, the IC50 in data set [1] was 0.26 µM and 1.7 µM; in [2], 0.28 µM and 1.5 µM; in data set [3], 0.38 µM and 3.3 µM; in [5], 2.1 µM and 7.2 µM. Moreover, in data set [4], the LD50 was 17.5 mg/kg and 35 mg/kg.
In the case of “AMMONIO(DICHLORO)[DI(METHYLCARBONYLOXY)]PLATINUM(CYCLOHEXYL)AMMONIUM [listing 1 of 2 here]”, the concentration for half-maximal inhibition (IC50) in [1] stood at 1.3 µM; in [2] it was 1.2 µM; in data set [6], 3 µM; in [7] it was 0.3 µM; in data set [3] it was 1.5 µM; in data set [8] it was 1.1 µM. Inhibition in [5] was half-maximal at 4.8 µM (IC50). This substance also yielded an LD50 in data set [4] of 35 mg/kg.
As to “AMMONIO(DICHLORO)[DI(METHYLCARBONYLOXY)]PLATINUM(CYCLOHEXYL)AMMONIUM [listing 2 of 2 here]”, the RF is 10 in [9], 1.4 in [10] and 0.9 in data set [11].
On to TRANSPLATIN, for which the IC50 turned out to be 57 µM in [1]; 70 µM in data set [2]; 260 µM in data set [6]; 32 µM in [7]; 68.5 µM in data set [3]; 30 µM in data set [8]. For the same substance, in data set [5], it took 255 µM to reach half-maximal inhibition (IC50). Moreover, the 50% lethal dose (LD50) in data set [4] came out at 32 mg/kg.
On to “Trans-Amminedichloro hexylamine platinium (II) [listing 1 of 2 here]”, for which the IC50 was determined as 4.5 µM in [1]; 4.1 µM in data set [2]; 4.8 µM in data set [6]; 2.3 µM in data set [7]; 4.4 µM in data set [3]; 4 µM in [8]. For the same substance, the IC50 in data set [5] was 7.1 µM.
In the case of “Trans-Amminedichloro hexylamine platinium (II) [listing 2 of 2 here]”, the RF in [9] came to 2.1; in data set [10] it was 1.1; in data set [11] it was 0.9.
On to “Trans-Amminedichloro(cycloheptylamine)platinium (II) [listing 1 of 2 here]”, for which the IC50 was 2.4 µM in [1]; 1.7 µM in [2]; 4.6 µM in [6]; 1.3 µM in data set [7]; 4.7 µM in data set [3]; 4.3 µM in data set [8]. Also, the IC50 in data set [5] turned out to be 10 µM.
Consider “Trans-Amminedichloro(cycloheptylamine)platinium (II) [listing 2 of 2 here]”, for which the RF was 3.4 in data set [9], 1.1 in data set [10] and 0.7 in data set [11].
For “Trans-Amminedichloro(diethylamine)platinium (II)”, the IC50 in data set [1], in data set [2], in [6], in data set [7], in data set [3] and in data set [8] was more than 50 µM in each case. In addition, the IC50 in data set [5] is more than 50 µM.
On to “trans-(1-Aminoadamantane)Amminedichloro-platinium (II) [listing 1 of 2 here]”, for which the IC50 in data set [1] amounted to 0.49 µM; in data set [2], 1.2 µM; in data set [6], 1.4 µM; in [7] it was 0.4 µM; in [3], 0.43 µM; in data set [8], 0.21 µM. Moreover, in data set [5], the IC50 is 1.5 µM.
For “trans-(1-Aminoadamantane)Amminedichloro-platinium (II) [listing 2 of 2 here]”, the RF in [9] is 3.6; in [10], 2; in data set [11], 2.4.
For the substance “trans-Amminedibromo (cyclohexylamine)-platinium (II) [listing 1 of 2 here]”, the IC50 in [1] amounted to 4 µM; in data set [2], 3.2 µM; in data set [6] it was 5.4 µM; in data set [7], 1.9 µM; in data set [3], 5 µM; in data set [8], 4 µM. The half-maximal inhibitory concentration (IC50) in [5] worked out at 11.5 µM.
Turning to “trans-Amminedibromo (cyclohexylamine)-platinium (II) [listing 2 of 2 here]”, the RF is 2.8 in data set [9], 1.2 in [10] and 0.8 in data set [11].
Consider “trans-Amminedichloro(N-methylcyclohexylamine)-platinium (II) [listing 1 of 2 here]”, for which the IC50 was 0.78 µM in [1]; 0.48 µM in data set [2]; 3.6 µM in data set [6]; 0.46 µM in data set [7]; 1.1 µM in data set [3]; 0.38 µM in data set [8]. Also, 3.9 µM corresponded to half-maximal inhibition in [5] (IC50). Besides, the LD50 in data set [4] is 71 mg/kg.
As for “trans-Amminedichloro(N-methylcyclohexylamine)-platinium (II) [listing 2 of 2 here]”, the RF turned out to be 7.8 in [9], 2.8 in [10] and 0.6 in [11].
As to “trans-Amminedichloro(quinuclidine)platinium (II)”, the IC50 in data set [1] was more than 50 µM; in data set [2], more than 50 µM; in data set [6] it was more than 50 µM; in data set [7] it was 26 µM; in data set [3] it was more than 50 µM; in data set [8], more than 50 µM. In data set [5], this substance had an IC50 of more than 50 µM.
Regarding “trans-Amminetetrachloro(cyclohexylamine)-platinium (IV) [listing 1 of 2 here]”, the IC50 in data set [1] is 3.1 µM; in data set [2], 4.1 µM; in data set [6] it was 5.3 µM; in [7], 1.5 µM; in data set [3], 4.7 µM; in data set [8], 3.9 µM. In addition, the IC50 in data set [5] worked out at 9.3 µM.
“trans-Amminetetrachloro(cyclohexylamine)-platinium (IV) [listing 2 of 2 here]”: the RF is 3.4 in data set [9], 1.2 in data set [10] and 1.3 in data set [11].
In the case of “trans-Amminetetrachloro(pyridine)-platinium (IV) [listing 1 of 2 here]”, the IC50 in data set [1] came to 5.3 µM; in [2], 4.1 µM; in [6] it was 5.6 µM; in [7], 3.2 µM; in data set [3] it was 4.8 µM; in [8], 4.7 µM. The substance further displayed an IC50 in data set [5] of 14.5 µM. Moreover, the 50% lethal dose (LD50) in data set [4] was more than 100 mg/kg.
On to “trans-Amminetetrachloro(pyridine)-platinium (IV) [listing 2 of 2 here]”, for which the RF worked out at 1.7 in [9], 1 in data set [10] and 0.8 in data set [11].
“trans-Amminetetrachloro(quinuclidine)-platinium (IV)”: the IC50 came out at 16.5 µM in data set [1]; 16 µM in data set [2]; 16 µM in data set [6]; 14 µM in [7]; 15.5 µM in [3]; 15.5 µM in [8]. In [5], this substance showed an IC50 of 29 µM.
Turning to “trans-a,f-Dichloro-b,d-bis(cyclohexylamine)-c,e-dihydroxo-platinium (IV)”, the IC50 in data set [1] was found to be 0.8 µM; in data set [2], 1.2 µM; in [6] it was 3.2 µM; in data set [7], 0.8 µM; in data set [3] it was 0.6 µM; in data set [8], 0.55 µM. In addition, the IC50 in [5] was 2.5 µM.
With “trans-a-Ammine-b,d-dichloro-c,e-dihydrooxy-f-(Morphiline)-platinium (IV)”, the IC50 in data set [1] worked out at 26 µM; in [2], 54 µM; in [6] it was 47 µM; in [7] it was 10.9 µM; in [3], 28.3 µM; in data set [8], 17.3 µM. In [5], this substance had an IC50 of 47 µM. Besides, the LD50 in data set [4] came out at 82 mg/kg.
On to “trans-a-Ammine-b,d-dichloro-c,e-dihydrooxy-f-(ethylamine)-platinium (IV) [listing 1 of 2 here]”, for which the half-maximal inhibitory concentration (IC50) in data set [1] was found to be 9.4 µM; in data set [2] it was 13.3 µM; in data set [6], 26.5 µM; in [7] it was 4.5 µM; in [3], 14 µM; in data set [8] it was 10.3 µM. This substance yielded an IC50 in [5] of 45 µM.
As to “trans-a-Ammine-b,d-dichloro-c,e-dihydrooxy-f-(ethylamine)-platinium (IV) [listing 2 of 2 here]”, the RF in data set [9] turned out to be 5.9; in data set [10] it was 1.4; in data set [11] it was 1.4.
Take “trans-a-Ammine-b,d-dichloro-c,e-dihydroxo-f-(quinuclidine)-platinium (IV) [listing 1 of 2 here]”: the IC50 in [1] stood at 14.4 µM; in data set [2] it was 9.5 µM; in data set [6], 16 µM; in data set [7], 3.2 µM; in data set [3], 14.3 µM; in [8] it was 10.2 µM. This substance registered an IC50 in [5] of 27 µM.
On to “trans-a-Ammine-b,d-dichloro-c,e-dihydroxo-f-(quinuclidine)-platinium (IV) [listing 2 of 2 here]”, for which the RF in [9] was found to be 5; in data set [10], 1.4; in [11] it was 0.7.
Turning to “trans-a-Ammine-b,d-dichloro-c,e-dihydroxy-f-(diethylamine)-platinium (IV) [listing 1 of 2 here]”, the IC50 in [1] came out at 1.8 µM; in data set [2] it was 0.76 µM; in [6], 11.6 µM; in data set [7], 1.9 µM; in data set [3], 4.5 µM; in data set [8], 3.3 µM. In data set [5], this substance displayed a half-maximal inhibitory concentration (IC50) of 12.1 µM.
Consider “trans-a-Ammine-b,d-dichloro-c,e-dihydroxy-f-(diethylamine)-platinium (IV) [listing 2 of 2 here]”, for which the RF in data set [9] was 6.2; in data set [10] it was 1.4; in data set [11], 0.4.
Turning to “trans-a-ammine-b,d-dichloro-f-(cyclohexylamine)-c,e-bis-(ethylcarbamato)platinium (IV)”, the IC50 in data set [1] is 6.2 µM; in data set [2] it was 4.3 µM; in data set [6], 10.6 µM; in [7] it was 3.2 µM; in [3], 5.6 µM; in data set [8], 4.6 µM. Moreover, the IC50 in data set [5] came out at 19 µM.
“trans-a-ammine-b,d-dichloro-f-(cyclohexylamine)-c,e-dihydroxoplatinium (IV)”: the IC50 in data set [1] was 1.3 µM and 3.5 µM; in data set [2], 1.4 µM and 3.2 µM; in data set [6], 3 µM and 1.9 µM; in data set [7] it was 0.42 µM and 0.8 µM; in [3] it was 2.1 µM and 2 µM; in data set [8], 1.1 µM and 0.57 µM. The half-maximal inhibitory concentration (IC50) in data set [5] is 6 µM and 16.6 µM.
